Values after ≈ are worked out from the molar mass of the structure shown.
How the values were obtained:
Assay type in all cases: functional
Streptococcus pyogenes [1] = assay: The in vivo potency was determined in female charles river CD-1 mice infected with Streptococcus pyogenes after peroral administration; details: for ED50: Streptococcus pyogenes, po, read-out: PD50
Procedure, shortened: (§1)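 Acute lethal systemic infection in female CD-1 mice, 16 mice per route; single dose given orally by gavage at the time of challenge; median protective dose (PD50, mg/kg) determined.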

Staphylococcus aureus [2] = assay: Antibacterial activity was determined against gram positive organism, Staphylococcus aureus UC76
Procedure, shortened: (§2)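 MIC (µg/mL) by standard microtitration against a panel of 10 Gram-positive and Gram-negative organisms; values averaged from multiple experiments.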

Streptococcus pneumoniae [3] = assay: The in vivo potency was determined in female charles river CD-1 mice infected with Streptococcus pneumoniae after peroral administration; details: for ED50: Streptococcus pneumoniae, po, read-out: PD50; procedure, shortened: as §1
Escherichia coli [4] = assay: The in vivo potency was determined in female charles river CD-1 mice infected with Escherichia coli after sc administration; details: for ED50: Escherichia coli, sc, read-out: PD50
Procedure, shortened: (§3)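 Acute lethal systemic infection in female CD-1 mice, 16 mice per route; single subcutaneous dose given at the time of challenge; median protective dose (PD50, mg/kg) determined.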

Streptococcus pneumoniae [5] = assay: The in vivo potency was determined in female charles river CD-1 mice infected with Streptococcus pneumoniae after sc administration; details: for ED50: Streptococcus pneumoniae, sc, read-out: PD50; procedure, shortened: as §3
Klebsiella pneumoniae = assay: Antibacterial activity was determined against gram negative organism, Klebsiella pneumoniae MGH-2; procedure, shortened: as §2
Streptococcus pneumoniae [6] = assay: Antibacterial activity was determined against gram positive organism, Streptococcus pneumoniae SV-1; procedure, shortened: as §2
Bacteria [7] = assay: Antibacterial activity was determined against gram negative organism, Providencia rettgeri. M1771; procedure, shortened: as §2
Streptococcus pyogenes [8] = assay: Antibacterial activity was determined against gram positive organism, Streptococcus pyogenes C203; procedure, shortened: as §2
Enterococcus faecalis = assay: Antibacterial activity was determined against gram positive organism, Streptococcus faecalis MGH-2; procedure, shortened: as §2
Streptococcus pyogenes [9] = assay: The in vivo potency was determined in female charles river CD-1 mice infected with Streptococcus pyogenes after sc administration; details: for ED50: Streptococcus pyogenes, sc, read-out: PD50; procedure, shortened: as §3
Staphylococcus aureus [10] = assay: Antibacterial activity was determined against gram positive organism, Staphylococcus aureus H228; procedure, shortened: as §2
Pseudomonas aeruginosa = assay: Antibacterial activity was determined against gram negative organism, Pseudomonas aeruginosa UI-18; procedure, shortened: as §2
Escherichia coli [11] = assay: The in vivo potency was determined in female charles river CD-1 mice infected with Escherichia coli after peroral administration; details: for ED50: Escherichia coli, po, read-out: PD50; procedure, shortened: as §1
[12] = biological target: DNA gyrase (Escherichia coli) (UniProt P0AES6+P0AES4); assay: Minimum inhibitory concentration against Escherichia coli DNA-gyrase in supercoiling assay
Bacteria [13] = assay: MIC ratio measured as the mean MICs of gram-negative bacteria
Procedure, shortened: (§4)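 Geometric mean of the microtitration MICs (µg/mL) over the Gram-negative organisms, and separately over the Gram-positive organisms, of the 10-strain panel; individual MICs averaged from multiple experiments.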

Escherichia coli [14] = assay: Antibacterial activity was determined against gram negative organism, Escherichia coli vogel; procedure, shortened: as §2
Enterobacter cloacae = assay: Antibacterial activity was determined against gram negative organism, Enterobacter cloacae MA2646
Bacteria [15] = assay: MIC ratio measured as the mean MICs of gram-positive bacteria; procedure, shortened: as §4
[16] = Staphylococcus aureus, read-out: MIC
[17] = Klebsiella pneumoniae, read-out: MIC
[18] = Streptococcus pneumoniae, read-out: MIC
[19] = Streptococcus pyogenes, read-out: MIC
[20] = Enterococcus faecalis, read-out: MIC
[21] = Pseudomonas aeruginosa, read-out: MIC
[22] = Escherichia coli, read-out: MIC
[23] = Enterobacter cloacae, read-out: MIC

Structure (SMILES) | ED50 (Streptococcus pyogenes [1]) [mg/kg] | MIC (Staphylococcus aureus [2]; [16]) [µg/mL] | ED50 (Escherichia coli [4]) [mg/kg] | MIC (Klebsiella pneumoniae; [17]) [µg/mL] | MIC (Streptococcus pneumoniae [6]; [18]) [µg/mL] | MIC (Bacteria [7]; Bacteria, read-out: MIC) [µg/mL] | MIC (Streptococcus pyogenes [8]; [19]) [µg/mL] | MIC (Enterococcus faecalis; [20]) [µg/mL] | ED50 (Streptococcus pyogenes [9]) [mg/kg] | MIC (Staphylococcus aureus [10]; [16]) [µg/mL] | MIC (Pseudomonas aeruginosa; [21]) [µg/mL] | ED50 (Escherichia coli [11]) [mg/kg] | MIC [12] [µg/mL] | Geometric mean MIC over Gram-negative bacteria (µg/mL) (Bacteria [13]) | MIC (Escherichia coli [14]; [22]) [µg/mL] | MIC (Enterobacter cloacae; [23]) [µg/mL] | Geometric mean MIC over Gram-positive bacteria (µg/mL) (Bacteria [15]) | also measured
O=C(O)c1cn(C2CC2)c2cc(N3CCNCC3)c(F)cc2c1=O [CIPROFLOXACIN] | > 100 | 0.2 (≈ 0.604 µM) | 0.3 | 0.05 (≈ 0.151 µM) | 0.8 (≈ 2.41 µM) | 0.05 (≈ 0.151 µM) | 0.8 (≈ 2.41 µM) | 0.8 (≈ 2.41 µM) | 19 | 1.6 (≈ 4.83 µM) | 0.4 (≈ 1.21 µM) | 1 |  |  |  |  |  | ED50 (Streptococcus pneumoniae [3]): > 100 mg/kg; ED50 (Streptococcus pneumoniae [5]): 228 mg/kg
O=C(O)c1cn(C2CC2)c2c(F)c(N3CCNCC3)c(F)cc2c1=O | 59 | 0.1 (≈ 0.286 µM) | 0.3 | 0.05 (≈ 0.143 µM) | 0.8 (≈ 2.29 µM) | 0.1 (≈ 0.286 µM) | 0.8 (≈ 2.29 µM) | 0.4 (≈ 1.15 µM) | 29 | 0.4 (≈ 1.15 µM) | 0.2 (≈ 0.573 µM) | 0.5 | 0.5 (≈ 1.43 µM) | 0.076 | 0.05 (≈ 0.143 µM) | 0.05 (≈ 0.143 µM) | 0.4 | ED50 (Streptococcus pneumoniae [3]): 33 mg/kg; ED50 (Streptococcus pneumoniae [5]): 9 mg/kg
NC1CCN(c2c(F)cc3c(=O)c(C(=O)O)cn(C4CC4)c3c2Cl)C1 (stereo in doubt; 1f-4) [CLINAFLOXACIN] |  | 0.025 (≈ 0.0683 µM) | 0.5 | 0.05 (≈ 0.137 µM) |  |  | 0.1 (≈ 0.273 µM) | 0.1 (≈ 0.273 µM) | 4 |  |  | 3 |  |  | 0.025 (≈ 0.0683 µM) | 0.025 (≈ 0.0683 µM) | 0.075 | PD50 (Streptococcus pyogenes [1]): 43 mg/kg; PD50 (Streptococcus pneumoniae [3]): 97 mg/kg; PD50 (Streptococcus pneumoniae [5]): 11 mg/kg; MIC (Streptococcus pneumoniae [6]): 0.1 µg/mL (≈ 0.273 µM); MIC (Bacteria [7]): 0.1 µg/mL (≈ 0.273 µM); MIC (Staphylococcus aureus [10]): 0.1 µg/mL (≈ 0.273 µM); MIC (Pseudomonas aeruginosa): 0.2 µg/mL (≈ 0.547 µM)
Nc1c(F)c(N2CCC(N)C2)cc2c1c(=O)c(C(=O)O)cn2C1CC1 (stereo not drawn) | 110 | 0.025 (≈ 0.0722 µM) | 0.7 | 0.025 (≈ 0.0722 µM) | 0.025 (≈ 0.0722 µM) | 0.05 (≈ 0.144 µM) | 0.05 (≈ 0.144 µM) | 0.05 (≈ 0.144 µM) | 6 | 0.1 (≈ 0.289 µM) | 0.4 (≈ 1.15 µM) | 8 | 2 (≈ 5.77 µM) | 0.038 | 0.013 (≈ 0.0375 µM) | 0.013 (≈ 0.0375 µM) | 0.044 | 
CC1CN(c2c(F)c(O)c3c(=O)c(C(=O)O)cn(C4CC4)c3c2F)CCN1 (stereo not drawn) | > 50 | 0.1 (≈ 0.264 µM) | 0.8 | 0.2 (≈ 0.527 µM) | 0.4 (≈ 1.05 µM) | 0.2 (≈ 0.527 µM) | 0.4 (≈ 1.05 µM) | 0.8 (≈ 2.11 µM) | > 50 | 0.8 (≈ 2.11 µM) | 1.6 (≈ 4.22 µM) | 2 | 0.5 (≈ 1.32 µM) | 0.2 | 0.05 (≈ 0.132 µM) | 0.1 (≈ 0.264 µM) | 0.4 | 
NC1CCN(c2c(F)cc3c(=O)c(C(=O)O)cn(C4CC4)c3c2Cl)C1 (stereo in doubt; 1h-4) [CLINAFLOXACIN] |  |  |  |  |  |  |  |  |  |  |  |  |  |  |  |  | 0.029 | PD50 (Streptococcus pyogenes [1]): 10 mg/kg; MIC (Staphylococcus aureus [2]): 0.013 µg/mL (≈ 0.0355 µM); PD50 (Streptococcus pneumoniae [3]): 14 mg/kg; MIC (Escherichia coli [14]): 0.025 µg/mL (≈ 0.0683 µM); PD50 (Escherichia coli [4]): 0.6 mg/kg; PD50 (Streptococcus pneumoniae [5]): 5 mg/kg; MIC (Klebsiella pneumoniae): 0.025 µg/mL (≈ 0.0683 µM); MIC (Streptococcus pneumoniae [6]): 0.025 µg/mL (≈ 0.0683 µM); MIC (Enterobacter cloacae): 0.025 µg/mL (≈ 0.0683 µM); MIC (Bacteria [7]): 0.025 µg/mL (≈ 0.0683 µM); MIC (Streptococcus pyogenes [8]): 0.05 µg/mL (≈ 0.137 µM); MIC (Enterococcus faecalis): 0.05 µg/mL (≈ 0.137 µM); PD50 (Streptococcus pyogenes [9]): 4 mg/kg; MIC (Staphylococcus aureus [10]): 0.025 µg/mL (≈ 0.0683 µM); MIC (Pseudomonas aeruginosa): 0.05 µg/mL (≈ 0.137 µM); PD50 (Escherichia coli [11]): 3 mg/kg
CC1CN(c2c(F)cc3c(=O)c(C(=O)O)cn(C4CC4)c3c2Cl)CCN1 (stereo not drawn) | 6 | 0.05 (≈ 0.132 µM) | 0.2 | 0.05 (≈ 0.132 µM) | 0.2 (≈ 0.527 µM) | 0.2 (≈ 0.527 µM) | 0.2 (≈ 0.527 µM) | 0.2 (≈ 0.527 µM) | 3 | 0.2 (≈ 0.527 µM) | 0.8 (≈ 2.11 µM) | 0.6 | 2.5 (≈ 6.58 µM) | 0.087 | 0.025 (≈ 0.0658 µM) | 0.025 (≈ 0.0658 µM) | 0.15 | 
